Assays:
[1] = biological target: T1, Oxysterols receptor LXR-alpha (Homo sapiens, UniProt Q13133); experiment: Agonist activity at LXRalpha LBD by HTRF cofactor peptide recruitment assay; assay type: functional
T1 sequence (Q13133 whole entry): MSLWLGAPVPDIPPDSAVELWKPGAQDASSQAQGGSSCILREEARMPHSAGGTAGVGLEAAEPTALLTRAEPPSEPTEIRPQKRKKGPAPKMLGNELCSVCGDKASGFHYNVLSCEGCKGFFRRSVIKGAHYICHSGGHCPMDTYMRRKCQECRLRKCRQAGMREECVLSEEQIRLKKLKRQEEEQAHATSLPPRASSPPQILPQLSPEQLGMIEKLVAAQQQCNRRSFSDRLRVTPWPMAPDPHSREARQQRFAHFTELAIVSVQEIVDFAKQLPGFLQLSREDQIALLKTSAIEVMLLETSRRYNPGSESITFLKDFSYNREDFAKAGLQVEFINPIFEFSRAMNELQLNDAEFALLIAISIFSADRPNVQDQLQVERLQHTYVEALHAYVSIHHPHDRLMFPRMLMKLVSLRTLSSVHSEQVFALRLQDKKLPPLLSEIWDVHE

[2] = biological target: T2, Oxysterols receptor LXR-beta (Homo sapiens, UniProt P55055); experiment: Agonist activity at LXRbeta LBD by HTRF cofactor peptide recruitment assay; assay type: functional
T2 sequence (P55055 whole entry): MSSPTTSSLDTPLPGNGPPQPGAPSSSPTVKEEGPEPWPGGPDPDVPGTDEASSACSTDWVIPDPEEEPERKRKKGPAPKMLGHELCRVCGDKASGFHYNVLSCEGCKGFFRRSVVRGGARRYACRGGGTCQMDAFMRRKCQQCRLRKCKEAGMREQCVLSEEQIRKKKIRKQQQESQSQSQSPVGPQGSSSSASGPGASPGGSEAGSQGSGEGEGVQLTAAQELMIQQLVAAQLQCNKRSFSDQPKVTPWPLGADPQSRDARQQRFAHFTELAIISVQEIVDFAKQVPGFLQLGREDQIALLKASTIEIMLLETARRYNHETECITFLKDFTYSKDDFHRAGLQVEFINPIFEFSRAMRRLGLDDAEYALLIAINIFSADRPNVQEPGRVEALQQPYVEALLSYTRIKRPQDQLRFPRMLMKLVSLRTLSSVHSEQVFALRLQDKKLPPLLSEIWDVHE

[3] = biological target: T2, Oxysterols receptor LXR-beta; experiment: Activation of LXRbeta co-transfected in COS7 cells with RXRalpha by reporter transactivation assay; assay type: functional, cell-based, COS-7
Method in brief: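 Cells exposed to vehicle or compound for 16 h; LXR reporter activation read as luciferase activity in cell lysate. EC50 derived from means of quadruplicate samples, single experiment.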

[4] = test system: THP-1; experiment: Ratio of induction of ABCA1 gene expression in THP1 cells at 10 uM to control; assay type: functional, Homo sapiens
[5] = test system: THP-1; experiment: Induction of cholesterol efflux in THP1 cells after 18 hrs; assay type: functional, cell-based; settings: Homo sapiens, THP-1, 18 h
[6] = test system: HepG2; experiment: Ratio of induction of lipogenesis in HepG2 cells at 10 uM to control after 24 hrs; assay type: functional, Homo sapiens
[7] = test system: THP-1; experiment: Ratio of induction of cholesterol efflux in THP1 cells at 10 uM to control after 18 hrs; assay type: functional, Homo sapiens
[8] = test system: HepG2 (Homo sapiens); experiment: Ratio of induction of SREBP1c gene expression in HepG2 cells at 10 uM to control

| SMILES | EC50 [1] [nM] | EC50 [2] [nM] | EC50 [3] [nM] | Ratio [4] | EC50 [5] [nM] | Ratio [6] | Ratio [7] | Ratio [8] |
| --- | --- | --- | --- | --- | --- | --- | --- | --- |
| CC(C)(C)OC(=O)n1c(-c2ccc3c(c2)CC(NS(=O)(=O)c2ccccc2)C3)cc2ccccc21 (configuration not stated) | 1500 | 190 | 65 | 8.4 | 680 | 3.1 | 1.6 | 3.1 |
| CC(C)(C)OC(=O)n1c(-c2ccc3c(c2)CC(NS(=O)(=O)c2c(F)cccc2F)C3)cc2ccccc21 (configuration not stated) | 570 | 90 | 52 | 7.5 | 210 | 3.2 | 1.7 | 3 |
| CC(C)(C)OC(=O)n1c(-c2ccc3c(c2)CC(NS(=O)(=O)c2cccs2)C3)cc2ccccc21 (configuration not stated) | 540 | 110 | 363 | 7.3 | 570 | 1.7 | 1.5 | 2.9 |
| CC(C)(C)OC(=O)n1c(-c2ccc3c(c2)CC(NS(=O)(=O)c2ccc(F)cc2)C3)cc2ccccc21 (configuration not stated) | 4300 | 460 | 120 | 11.4 | 570 | 2 | 1.7 | 2 |
| CC(C)(C)OC(=O)n1c(-c2ccc3c(c2)CC(NS(=O)(=O)c2ccc(-c4ccon4)s2)C3)cc2ccccc21 (configuration not stated) | > 30000 | 670 | 336 | 7.5 | 590 | 1.2 | 1.7 | 2.1 |
| O=C(O)Cc1cccc(OCCCN(Cc2cccc(C(F)(F)F)c2Cl)CC(c2ccccc2)c2ccccc2)c1 | 367 | 35 | – | 10.7 | 10 | 2.7 | 1.8 | 5.2 |

From ChEMBL document CHEMBL1139922, “Discovery and structure-activity relationship studies of indole derivatives as liver X receptor (LXR) agonists” (Bioorg Med Chem Lett, 2007)
